Screens: PubChem, several laboratories
HEK293 NFkB inh – inhibitors of the PMA/ionomycin-induced NF-kB reporter in HEK293 cells; HEK-293 NF-kB luciferase reporter, luminescence; inhibition, % at 3 µM; 0.21% of 62,000 active; AID 465;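 active = inhibition above the mean of all tested compounds plus 3 SD, cut at about 40% in these data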;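 note: 0% = stimulated DMSO wells and 100% = 10 µM reference inhibitor 5653914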
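Material: HEK-293 cells with stable firefly luciferase reporter driven by four HIV NF-kB elements / Also added: PMA plus ionomycin mix as NF-kB-activating stimulus / Compound dosing: 3 µM once, 0.30% DMSO / Times: 1 h pretreatment, 16 h stimulation, 37 °C / Signal: luminescence / Evaluation: per-plate % inhibition versus controls / Benchmarks: DMSO and 10 µM reference inhibitor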
HER2 expr 66K – lowers expression of human Her2 kinase; P04626; SKBR-3 HER2 protein level, AlphaScreen, 18-24 h; hits give low values; HER2 level % of control, % at 10 µM; 0.69% of 65,000 active; AID 645;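 active = HER2 level under 5% of the carrier-only control; inconclusive = no clear call, values can overlap the other calls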;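 note: 100% = DMSO carrier and 0% = 500 nM PU-H71 HSP90 inhibitor; lower value means stronger loss of Her2 protein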
SK-BR-3 tox 24h – SK-BR-3 proliferation inhibitors; SK-BR-3 viability, CellTiter-Glo ATP luminescence, 24 h; hits give low values; viability, % at 10 µM; AID 847; 0.47% of 41,000 active;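 active = viability at or below the median of all test compounds minus 3 SD, in both replicates if run twice, cut at about 45% in these data; inconclusive = duplicate replicates that disagree with each other; inactive = viability above that cutoff in every replicate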;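 note: 100% = median untreated cell wells and 0% = median positive control drug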
Jurkat viability – cytotoxic compounds reducing Jurkat cell viability; AID 463; Jurkat E6.1 viability, ATP luminescence, 48 h; 1.2% of 56,000 active; inhibition, % at 4 µM;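 active = inhibition above the mean inhibition of all tested compounds plus 3 SD, cut at about 28% in these data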
The depositor's hits bear a star; ? = inconclusive; . = not tested or not shown. An excerpt weighted towards active compounds, which were near 2% of everything screened.

SMILES | HEK293 NFkB inh | HER2 expr 66K | SK-BR-3 tox 24h | Jurkat viability
Cc1ccc2c(c1)N(CC(=O)OC(CC(C)C)C(=O)NC1CCCC1)C(=O)CO2 (stereo unspecified) | 24 | -24* | 84 | 5
Cc1cccc(OCC(=O)Nc2cc(C)ccc2O)c1 | 15 | 52 | 94 | 55*
O=S1(=O)C=C(Sc2nc3cc(Cl)ccc3o2)c2ccccc21 | 32 | -18* | . | 99*
CCCn1c(NC(=O)c2ccccc2)nc2ccccc21 | -8 | 88 | 73 | 22
CN(C)/C=C1\C(=O)c2ccc(N(C)C)nc2CC1c1ccccc1 (stereo unspecified) | 12 | 82 | 104 | 0
c1ccc2sc(Cc3nnc4n3CCCCC4)nc2c1 | 1 | 94 | . | 7
Cc1ccc2cc(CN(Cc3ccco3)C(=O)c3cccs3)c(=O)[nH]c2c1 | 10 | 43 | 110 | 92*
O=C(CC1=NC2(CCCC2)Cc2ccccc21)N1CCOCC1 | 16 | 95 | 92 | 6
COC(=O)c1cc2oc(C)cc2n1CC(=O)N1CCCc2ccccc21 | 28 | 94 | . | 0
COc1ccc(C2CC(=O)N3C(=C2C#N)SCC3(O)c2ccccc2)cc1 (stereo unspecified) | 29 | 109 | . | 18
O=C(Cc1ccc(-n2cccc2)cc1)NCc1cccs1 | 37 | 72 | 91 | 71*
Cc1nc(NCc2ccco2)c2c3c(sc2n1)CCC3 | -16 | 61 | 58 | 36*
Cc1ccc(C(=O)N2CCN(c3cccc(Cl)c3)CC2)cc1C | 12 | 133 | . | 38*
CCOC(=O)CC1=C(C(=O)OCC)C(c2ccc(OC)cc2OC)C(C#N)=C(N)O1 (stereo unspecified) | 13 | -20* | . | 4
O=S(=O)(CCSc1ccccn1)c1nc2ccccc2s1 | 24 | -8.5* | 125 | 50*
CC(C(=O)Nc1ccc(S(=O)(=O)N2CCOCC2)cc1)N(c1ccccc1)S(C)(=O)=O (stereo unspecified) | 9 | 89 | 122 | -1
COc1ccc(NC(=O)C(F)(OC)C(F)(F)F)c(OC)c1 (stereo unspecified) | 10 | 100 | 41* | -6
CC(C)NCC(O)Cn1c2c(c3ccccc31)CCc1c-2cnn1-c1ccccc1 (stereo unspecified) | 14 | -16* | 2.2* | 1
O=C(CCS(=O)(=O)c1ccc(Cl)cc1)Oc1ccc2c(c1)OCO2 | 3 | 94 | . | -1
CCCC(=O)Nc1nc2ccc(OCC)cc2s1 | -33 | 87 | . | -5
CCOc1ccc(-n2c(=O)c3c4c(sc3n(CC(=O)NCc3ccco3)c2=O)CCC4)cc1 | 10 | 95 | 103 | -9
Nc1nonc1-c1nc2ccccc2n1Cc1ccccc1 | 13 | 51 | 89 | 89*
c1ccc(-c2noc(-c3ccncc3)n2)nc1 | -36 | 126 | . | 10
Cc1ccsc1C(=O)Nc1nnc(-c2ccco2)o1 | 1 | 89 | . | 89*
CCOc1cccc2cc(-c3csc(NC(=O)CCC(=O)N4CCN(C)CC4)n3)c(=O)oc12 | 16 | 15 | . | -1
SMILES | HEK293 NFkB inh | HER2 expr 66K | SK-BR-3 tox 24h | Jurkat viability
CCCOc1c(OC)cccc1C1CC(=O)Nc2cc3c(cc21)OCCO3 (stereo unspecified) | 9 | 74 | 84 | 7
CC(=O)N1CCc2c(sc(NC(=O)c3ccc4c(c3)OCCO4)c2C#N)C1 | 5 | 68 | . | 88*
O=C(Nc1ccc(N2CCCC2)cc1)c1cccc(F)c1 | -27 | 70 | . | 69*
COc1cccc(C2=NOC(C(=O)NCc3ccc(F)cc3)C2)c1 (stereo unspecified) | -2 | 89 | . | -5
CCSC1=C(C#N)C(c2ccc(C)s2)CC(=O)N1 (stereo unspecified) | 15 | 118 | 112 | 0
CCOC(=O)N1CCN(C(=O)Nc2ccc(Cl)cc2Cl)CC1 | 4 | 118 | 90 | .
Cc1nn(-c2cccc(Cl)c2)c2c1C(c1ccncc1)C(C#N)=C(N)O2 (stereo unspecified) | . | 78 | 88 | .
Cn1c2ccccc2c2cnn(CC(=O)N3CCN(c4ncccn4)CC3)c(=O)c21 | 16 | 96 | . | 9
Nc1nnnn1/N=C/C=C/c1ccccc1 | 7 | 84 | 90 | -3
COc1ccc(CCNC(=O)CN2CCN(c3cccc(Cl)c3)CC2)cc1OC | 13 | 74 | . | 1
Cc1ccc(S(=O)(=O)c2c(C)nn(C(C)(C)C)c2OC(=O)c2ccco2)cc1 | -4 | 84 | . | -2
CCOc1ccc(OCc2cccc(C(=O)N3CCCC3)c2)cc1 | -3 | 95 | 84 | -1
CCC/C(O)=C1\C(=O)CC(C)(C)CC1=Nc1ccc(OC)cc1OC | 21 | 53 | 107 | 86*
O=C(Nc1cnc2sc3c(n2c1=O)CCCC3)c1ccc(F)cc1 | 6 | 142 | . | 2
CCOc1ccc2nc(N3CCC(C(=O)N4CCN(c5ccccn5)CC4)CC3)sc2c1 | 10 | 78 | . | 35*
NC(=O)CSc1nnc2n(-c3ccccc3)c(=O)c3c4c(sc3n12)CCCCC4 | . | 11 | 32* | .
CS(=O)(=O)c1nc(-c2cccs2)cc(C(F)(F)F)n1 | 17 | -24* | 22* | .
Cc1ccc2[nH]c3c(NCCCN4CCCC4=O)ncnc3c2c1 | 9 | 84 | 89 | 8
CCSc1nnc(NC(=O)CSc2nnc(-c3c[nH]c4ccccc34)n2C)s1 | 5 | 102 | . | -1
N#CCSc1nc2cc(C(=O)N3CCCC3)ccc2c(=O)n1Cc1ccccc1 | 17 | 155 | 91 | 4
CC1CCc2c(sc3ncnc(N4CCOCC4)c23)C1 (stereo unspecified) | . | -29* | 95 | .
CCCCn1c(SCc2c(C)noc2C)nc2cc(S(N)(=O)=O)ccc21 | 42* | -21* | . | 10
Cc1cc(NC(=O)CSc2nc3ccccc3c(=O)n2C2CCCC2)no1 | 20 | 67 | 88 | 71*
Cc1nnc(SC(=O)N2c3ccccc3Sc3ccccc32)s1 | 28 | 0.9* | . | 17
CCOC(=O)C1=C(C)Nc2nnnn2C1c1ccc(OC)c(Br)c1 (stereo unspecified) | -14 | 110 | . | 0
SMILES | HEK293 NFkB inh | HER2 expr 66K | SK-BR-3 tox 24h | Jurkat viability
C=CS(=O)(=O)c1ccc(Oc2ccc(S(=O)(=O)C=C)cc2)cc1 | 81* | -22* | ? | 100*
O=C(Nc1nc(-c2cccs2)cs1)c1ccc(S(=O)(=O)N2CCCC2)cc1 | 22 | 36 | . | 21
CC(C)Oc1ccc(C2/C(=C(/O)c3ccc(F)cc3)C(=O)C(=O)N2CCCN(C)C)cc1 (stereo unspecified) | 0 | 121 | 98 | -10
Cc1cccc(Cn2c(=O)n(CCCC(=O)NCc3ccco3)c(=O)c3ccccc32)c1 | 16 | 73 | 83 | 71*
c1coc(CNc2ncnc3sc4c(c23)CCCCC4)c1 | 5 | 77 | . | 1
Cc1ccsc1C=Nc1ccc(O)cc1 | 16 | 77 | . | 48*
